# Experimental data: ChEMBL document CHEMBL1132197, “Stereospecific synthesis, structure-activity relationship, and oral bioavailability of tetrahydropyrimidin-2-one HIV protease inhibitors” (J Med Chem, 1999)
# Tests used:
# [1] = The maximum plasma concentration (Cmax) is the observed peak plasma concentration after an oral dose on rat; type: ADME, organism-based; design: route oral
# In short: (§1)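 Rats dosed orally in groups at 10 mg/kg, in a formulation of propylene glycol, poly(ethylene glycol) 400 and water. Cmax is the observed peak plasma concentration after the oral dose.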
# [2] = tested on: MT2; assay: Antiviral activity by measuring its effect on the accumulation of viral RNA transcripts on infection of MT-2 cells with HIV-1 RF.; type: functional; conditions: Homo sapiens
# In short: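 Viral RNA transcript accumulation read 3 days after HIV-1 RF infection of MT-2 cells. IC90 is the concentration cutting viral RNA by 90% versus an untreated infected culture. TC50 came from MTT dye reduction in uninfected MT-2 cultures grown 3 days with compound.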
# [3] = target: Human immunodeficiency virus type 1 protease (Human immunodeficiency virus 1, UniProt Q72874); assay: Inhibition constant of HIV protease inhibitors
# In short: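 HIV protease (HIVPR) inhibition constant was determined by monitoring cleavage of a fluorescent peptide substrate, with products separated and quantified by HPLC.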
# [4] = The maximum plasma concentration (Cmax) is the observed peak plasma concentration after an oral dose on dog.; type: ADME, organism-based, Canis lupus familiaris; design: route oral
# [5] = The maximum plasma concentration (Cmax) is the observed peak plasma concentration after an oral dose on rat.; type: ADME, organism-based; design: route oral; in short: as §1
SMILES,Cmax [1] [nM],IC90 [2] [nM],Ki [3] [nM],Cmax [4] [nM],Cmax [5] [nM]
O=C1N(Cc2cccc(-c3cc[nH]n3)c2)[C@H](CCc2ccccc2)[C@@H](O)[C@@H](Cc2ccccc2)N1Cc1cccc(-c2cc[nH]n2)c1,160,22,0.1,–,–
O=C1N(Cc2cccc(CO)c2)[C@H](CCc2ccccc2)[C@@H](O)[C@@H](Cc2ccccc2)N1Cc1cccc(CO)c1,240,109,–,–,–
CC(=O)c1cccc(CN2C(=O)N(Cc3cccc(C(C)=O)c3)[C@H](Cc3ccccc3)[C@H](O)[C@H]2CCc2ccccc2)c1,180,49,0.91,–,–
O=C1N(Cc2ccc3[nH]ncc3c2)[C@H](CCc2ccccc2)[C@@H](O)[C@@H](Cc2ccccc2)N1Cc1ccc2[nH]ncc2c1,–,–,0.02,250,–
Nc1cccc(CN2C(=O)N(Cc3cccc(N)c3)[C@H](Cc3ccccc3)[C@H](O)[C@H]2CCc2ccccc2)c1,1000,365,–,–,–
O=C1N(Cc2cccc(O)c2)[C@H]([C@@H](F)Cc2ccccc2)[C@@H](O)[C@@H](Cc2ccccc2)N1Cc1cccc(O)c1,–,2100,12,–,250
